Test results reported in ChEMBL document CHEMBL4387704, “Design, synthesis and biological evaluation of novel isoindolinone derivatives as potent histone deacetylase inhibitors” (Eur J Med Chem, 2019).
Calls of active or inactive are those of the source. No cut-off for these calls is given here.

Experiments:
[1] = system: SK-MEL-5; test: Growth inhibition of human SK-MEL-5 cells assessed as cell growth inhibition at 10 uM incubated for 48 hrs by sulforhodamine B assay; type: functional; details: SK-MEL-5, 48 h, read-out: GI
[2] = target: Histone deacetylase 9 (Homo sapiens) (UniProt Q9UKV0); test: Inhibition of HDAC9 (unknown origin) using Fluor de Lys substrate by fluorescence assay relative to control
Chain of Histone deacetylase 9 (Homo sapiens) (Q9UKV0 whole entry, canonical isoform): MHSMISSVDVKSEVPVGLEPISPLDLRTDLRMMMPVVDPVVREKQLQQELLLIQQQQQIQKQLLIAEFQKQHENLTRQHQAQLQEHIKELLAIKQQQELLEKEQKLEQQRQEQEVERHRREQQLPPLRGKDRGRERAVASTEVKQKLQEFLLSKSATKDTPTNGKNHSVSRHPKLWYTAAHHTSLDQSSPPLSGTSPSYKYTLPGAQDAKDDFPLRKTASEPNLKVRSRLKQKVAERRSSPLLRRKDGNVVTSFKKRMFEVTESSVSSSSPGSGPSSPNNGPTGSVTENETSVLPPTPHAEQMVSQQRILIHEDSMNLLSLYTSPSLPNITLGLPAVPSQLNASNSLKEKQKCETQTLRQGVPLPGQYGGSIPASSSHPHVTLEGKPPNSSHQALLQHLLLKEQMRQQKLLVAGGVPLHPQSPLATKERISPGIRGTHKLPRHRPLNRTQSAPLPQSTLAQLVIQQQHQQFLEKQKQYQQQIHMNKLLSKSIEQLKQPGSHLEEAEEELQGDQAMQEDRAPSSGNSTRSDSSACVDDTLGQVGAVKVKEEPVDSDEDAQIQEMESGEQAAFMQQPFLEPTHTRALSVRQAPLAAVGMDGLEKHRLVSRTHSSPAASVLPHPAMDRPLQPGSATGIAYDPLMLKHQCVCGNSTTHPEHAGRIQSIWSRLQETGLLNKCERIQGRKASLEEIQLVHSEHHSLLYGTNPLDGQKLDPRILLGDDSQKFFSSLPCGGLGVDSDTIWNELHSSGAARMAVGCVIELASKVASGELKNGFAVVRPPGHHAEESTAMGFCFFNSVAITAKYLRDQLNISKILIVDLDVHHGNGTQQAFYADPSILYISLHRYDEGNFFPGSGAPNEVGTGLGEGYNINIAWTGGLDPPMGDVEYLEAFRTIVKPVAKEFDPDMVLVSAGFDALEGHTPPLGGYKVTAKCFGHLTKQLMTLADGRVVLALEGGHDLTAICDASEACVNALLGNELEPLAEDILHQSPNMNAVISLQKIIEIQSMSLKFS
Summary of the method: (§1)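 Recombinant HDAC isoform assays run by a contract lab. Compounds in DMSO, 10-dose IC50 mode, 3-fold serial dilution from 50 μM. Duplicate runs; IC50 from curve fitting.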

[3] = system: LOX IMVI; test: Growth inhibition of human LOXIMVI cells assessed as cell growth inhibition at 10 uM incubated for 48 hrs by sulforhodamine B assay; type: functional; details: read-out: GI
[4] = system: CCRF-CEM; test: Growth inhibition of human CCRF-CEM cells assessed as cell growth inhibition at 10 uM incubated for 48 hrs by sulforhodamine B assay; type: functional; details: read-out: GI
[5] = system: SW-620; test: Growth inhibition of human SW620 cells assessed as cell growth inhibition at 10 uM incubated for 48 hrs by sulforhodamine B assay; type: functional; details: SW-620, 48 h, read-out: GI
[6] = system: TK-10; test: Growth inhibition of human TK10 cells assessed as cell growth inhibition at 10 uM incubated for 48 hrs by sulforhodamine B assay; type: functional; details: TK-10, 48 h, read-out: GI
[7] = system: MDA-MB-231; test: Growth inhibition of human MDA-MB-231 cells assessed as cell growth inhibition at 10 uM incubated for 48 hrs by sulforhodamine B assay; type: functional; details: MDA-MB-231, 48 h, read-out: GI
[8] = Metabolic stability in rat liver microsomes assessed as internal clearance at 1 uM preincubated for 10 mins followed by NADPH addition measured upto 60 mins by LC-MS/MS analysis; type: ADME, Microsome; details: read-out: CLH
Summary of the method: (§2)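 Liver microsomes from male SD rat, dog or human at 0.5 mg/mL in 100 mM potassium phosphate pH 7.4 with 1 μM compound. Prewarmed 37 °C 10 min, started with 1 mM NADPH. Stopped at 0, 5, 10, 20, 40, 60 min with cold methanol containing glibenclamide internal standard; supernatant by LC–MS/MS; T1/2 and CLint derived.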

[9] = system: OVCAR-3; test: Growth inhibition of human OVCAR3 cells assessed as cell growth inhibition at 10 uM incubated for 48 hrs by sulforhodamine B assay; type: functional; details: OVCAR-3, 48 h, read-out: GI
[10] = target: Histone deacetylase 3 (Homo sapiens, UniProt O15379); test: Inhibition of HDAC3 (unknown origin) using Fluor de Lys substrate by fluorescence assay relative to control; summary of the method: as §1
Chain of Histone deacetylase 3 (O15379 whole entry): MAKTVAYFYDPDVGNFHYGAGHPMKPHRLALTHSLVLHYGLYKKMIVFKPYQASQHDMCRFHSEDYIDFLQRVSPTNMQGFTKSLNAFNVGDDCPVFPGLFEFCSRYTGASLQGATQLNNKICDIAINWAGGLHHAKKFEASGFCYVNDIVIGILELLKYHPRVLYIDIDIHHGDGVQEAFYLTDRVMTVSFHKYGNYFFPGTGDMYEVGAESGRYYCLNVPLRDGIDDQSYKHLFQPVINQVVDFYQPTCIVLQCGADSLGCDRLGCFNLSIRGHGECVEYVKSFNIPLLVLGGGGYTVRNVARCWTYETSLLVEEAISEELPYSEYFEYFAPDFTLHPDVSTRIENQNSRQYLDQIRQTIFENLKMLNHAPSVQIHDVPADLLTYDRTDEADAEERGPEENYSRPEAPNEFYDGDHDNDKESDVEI

[11] = system: RXF 393; test: Growth inhibition of human RXF393 cells assessed as cell growth inhibition at 10 uM incubated for 48 hrs by sulforhodamine B assay; type: functional; details: RXF 393, 48 h, read-out: GI
[12] = system: HL-60; test: Antiproliferative activity against human HL60 assessed as reduction in cell viability measured after 72 hrs using alamar blue based fluorescence method; type: functional; details: HL-60, 72 h
Summary of the method: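 Leukemia lines grown in IMDM with penicillin/streptomycin, HL-60 with 20% FBS and K562 with 10% FBS, at 37 °C, 5% CO2. Cells in 96-well plates exposed to drug for 72 h. Alamar blue (1 mM solution) added for 5–6 h, fluorescence read at 530/590 nm.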

[13] = system: HL-60(TB); test: Growth inhibition of human HL-60(TB) cells assessed as cell growth inhibition at 10 uM incubated for 48 hrs by sulforhodamine B assay; type: functional; details: HL-60, 48 h, read-out: GI
[14] = Metabolic stability in dog liver microsomes assessed as internal clearance at 1 uM preincubated for 10 mins followed by NADPH addition measured upto 60 mins by LC-MS/MS analysis; type: ADME, Canis lupus familiaris, Microsome; details: read-out: CLH; summary of the method: as §2
[15] = system: OVCAR-8; test: Growth inhibition of human OVCAR8 cells assessed as cell growth inhibition at 10 uM incubated for 48 hrs by sulforhodamine B assay; type: functional; details: OVCAR-8, 48 h, read-out: GI
[16] = system: HT-29; test: Growth inhibition of human HT-29 cells assessed as cell growth inhibition at 10 uM incubated for 48 hrs by sulforhodamine B assay; type: functional; details: HT-29, 48 h, read-out: GI
[17] = Clearance in Sprague-Dawley rat at 1 mg/kg, iv by LC-MS/MS analysis; type: ADME, organism-based; details: in vivo
Summary of the method: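 Male SD rats, 199-214 g, three per route. Single iv dose of 1 mg/kg or oral dose of 10 mg/kg. About 200 μL blood drawn from the jugular vein into heparinized tubes at set times, then spun to plasma. 30 μL plasma precipitated with CH3CN containing verapamil and glibenclamide as internal standards. Plasma drug level measured by LC-MS/MS.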

[18] = Volume of distribution at steady state in Sprague-Dawley rat at 1 mg/kg, iv by LC-MS/MS analysis; type: ADME, organism-based; details: in vivo, read-out: Vdss
Summary of the method: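 Male SD rats (199-214 g), three per route, single dose 1 mg/kg iv or 10 mg/kg po. Jugular blood (~200 μL) into heparinized tubes at set times; plasma by centrifugation, protein precipitation with acetonitrile containing verapamil and glibenclamide; drug measured by LC-MS/MS.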

[19] = system: OVCAR-5; test: Growth inhibition of human OVCAR5 cells assessed as cell growth inhibition at 10 uM incubated for 48 hrs by sulforhodamine B assay; type: functional; details: OVCAR-5, 48 h, read-out: GI
[20] = target: Polyamine deacetylase HDAC10 (Homo sapiens, UniProt Q969S8); test: Inhibition of HDAC10 (unknown origin) using Fluor de Lys substrate by fluorescence assay relative to control; summary of the method: as §1
Chain of Polyamine deacetylase HDAC10 (Q969S8 whole entry): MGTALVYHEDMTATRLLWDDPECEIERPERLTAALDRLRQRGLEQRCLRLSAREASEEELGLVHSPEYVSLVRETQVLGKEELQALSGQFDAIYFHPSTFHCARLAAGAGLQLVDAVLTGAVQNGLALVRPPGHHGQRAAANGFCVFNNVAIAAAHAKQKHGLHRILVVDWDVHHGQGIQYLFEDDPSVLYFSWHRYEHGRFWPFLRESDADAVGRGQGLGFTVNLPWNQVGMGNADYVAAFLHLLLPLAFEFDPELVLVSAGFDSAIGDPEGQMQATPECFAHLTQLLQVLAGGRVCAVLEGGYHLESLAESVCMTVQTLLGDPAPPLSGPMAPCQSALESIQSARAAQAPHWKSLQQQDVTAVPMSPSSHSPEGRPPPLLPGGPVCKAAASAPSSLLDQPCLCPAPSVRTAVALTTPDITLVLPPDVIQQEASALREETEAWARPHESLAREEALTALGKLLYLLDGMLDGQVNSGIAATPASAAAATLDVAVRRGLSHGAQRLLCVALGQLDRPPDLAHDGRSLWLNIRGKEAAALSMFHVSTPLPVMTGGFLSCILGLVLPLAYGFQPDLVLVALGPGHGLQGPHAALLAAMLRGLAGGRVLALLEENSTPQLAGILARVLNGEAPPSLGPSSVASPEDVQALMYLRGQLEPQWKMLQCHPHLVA

[21] = system: UACC-257; test: Growth inhibition of human UACC257 cells assessed as cell growth inhibition at 10 uM incubated for 48 hrs by sulforhodamine B assay; type: functional; details: UACC-257, 48 h, read-out: GI
[22] = system: DU-145; test: Growth inhibition of human DU145 cells assessed as cell growth inhibition at 10 uM incubated for 48 hrs by sulforhodamine B assay; type: functional; details: DU-145, 48 h, read-out: GI
[23] = system: NCI-H226; test: Growth inhibition of human NCI-H226 assessed as cell growth inhibition at 10 uM incubated for 48 hrs by sulforhodamine B assay; type: functional; details: NCI-H226, 48 h, read-out: GI
[24] = system: Malme-3M; test: Growth inhibition of human MALME-3M cells assessed as cell growth inhibition at 10 uM incubated for 48 hrs by sulforhodamine B assay; type: functional; details: read-out: GI
[25] = organism: Homo sapiens; test: Selectivity index, ratio of IC50 of HDCA8 (unknown origin) to IC50 of HDCA1 (unknown origin)
[26] = system: HCT-116; test: Growth inhibition of human HCT116 cells assessed as cell growth inhibition at 10 uM incubated for 48 hrs by sulforhodamine B assay; type: functional; details: HCT-116, 48 h, read-out: GI
[27] = system: NCI-H522; test: Growth inhibition of human NCI-H522 cells assessed as cell growth inhibition at 10 uM incubated for 48 hrs by sulforhodamine B assay; type: functional; details: NCI-H522, 48 h, read-out: GI
[28] = Metabolic stability in human liver microsomes assessed as half life at 1 uM preincubated for 10 mins followed by NADPH addition measured upto 60 mins by LC-MS/MS analysis; type: ADME, Microsome; summary of the method: as §2

Which results are given for `Nc1cc(F)ccc1NC(=O)c1ccc(CNC(=O)/C=C2\NC(=O)c3ccccc32)cc1`?
inhibition of growth at 10 µM [1]: 34.7%; inhibition [2]: inactive; inhibition of growth at 10 µM [3]: 15.7%; inhibition of growth at 10 µM [4]: 84.5%; inhibition of growth at 10 µM [5]: 40.1%; inhibition of growth at 10 µM [6]: 72.3%; inhibition of growth at 10 µM [7]: 22.4%; microsomal CLint at 1 µM [8]: 11.7 µL/min/mg; inhibition of growth at 10 µM [9]: 42%; IC50 [10]: 112 nM; inhibition of growth at 10 µM [11]: 17.5%; IC50 [12]: 373 nM; inhibition of growth at 10 µM [13]: 84%; microsomal CLint at 1 µM [14]: 6.92 µL/min/mg; inhibition of growth at 10 µM [15]: 55.9%; inhibition of growth at 10 µM [16]: 40.4%; clearance [17]: 21.3 mL/min/kg; Vd [18]: 0.493 L/kg; inhibition of growth at 10 µM [19]: 36.4%; IC50 [20]: 950 nM; inhibition of growth at 10 µM [21]: 36.6%; inhibition of growth at 10 µM [22]: 13%; inhibition of growth at 10 µM [23]: 30.2%; inhibition of growth at 10 µM [24]: 52.6%; Ratio IC50 [25]: 17; inhibition of growth at 10 µM [26]: 73.3%; inhibition of growth at 10 µM [27]: 70.7%; half-life at 1 µM [28]: 4.87 h
